Experimental data from article PMC2266610 (The Journal of General Physiology, 2005).
“Also recorded” adds a separate entry of the source.

Molecular target: T1, homomeric (CNGA1) rod CNG channel (Bos taurus, UniProt Q00194)
T1 sequence (Q00194 1-690): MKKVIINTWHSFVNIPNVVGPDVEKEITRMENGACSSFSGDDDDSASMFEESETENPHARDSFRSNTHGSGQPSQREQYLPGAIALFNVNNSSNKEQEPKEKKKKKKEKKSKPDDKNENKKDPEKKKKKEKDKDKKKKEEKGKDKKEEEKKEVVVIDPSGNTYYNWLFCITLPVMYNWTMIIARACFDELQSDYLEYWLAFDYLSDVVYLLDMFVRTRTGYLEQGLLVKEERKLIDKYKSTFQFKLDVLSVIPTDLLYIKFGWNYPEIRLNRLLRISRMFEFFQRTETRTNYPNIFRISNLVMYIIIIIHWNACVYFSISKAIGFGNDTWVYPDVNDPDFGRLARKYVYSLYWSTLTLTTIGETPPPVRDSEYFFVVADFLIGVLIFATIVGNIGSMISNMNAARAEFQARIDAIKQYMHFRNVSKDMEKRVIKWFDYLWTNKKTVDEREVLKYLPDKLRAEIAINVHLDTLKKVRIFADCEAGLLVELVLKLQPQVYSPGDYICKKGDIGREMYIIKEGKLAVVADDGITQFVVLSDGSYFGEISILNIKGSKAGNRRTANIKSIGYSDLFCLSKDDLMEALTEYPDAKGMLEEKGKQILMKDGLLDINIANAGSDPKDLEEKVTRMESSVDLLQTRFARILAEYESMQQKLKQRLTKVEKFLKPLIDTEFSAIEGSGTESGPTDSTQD
Assay type: biochemical, bovine
Settings: saturating (2 mM) cGMP; for Inhibitory potency: result in words
Procedure, shortened: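 CNGA1 cRNA was injected into Xenopus oocytes (16°C, 3–12 d). Inside-out patches at room temperature were held in low-divalent Na solution (pH 7.2), with 2 mM cGMP intracellular and niflumic acid extracellular. Retinoid from ethanol stocks was mixed into the bath under dim light after phosphatase-driven affinity shifts finished. Current at +100 mV was taken at ~1 h steady state, leak-subtracted, normalized to pre-drug current, and Hill-fitted.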

Row | SMILES | Inhibition of current at 400 nM retinoid (400 nM, after 1 h, representative patch) | Inhibitory potency | Inhibition of current at 10 μM retinoid (10 μM, after 1 h)
1 | CC1=C(/C=C/C(C)=C/C=C/C(C)=C/C(=O)O)C(C)(C)CCC1 [RA, all-trans-retinoic acid] | did not inhibit; also recorded: no inhibition | No inhibition | –
2 | CC(=O)/C=C/C1=C(C)CCCC1(C)C [β-ionone] | – | No inhibition | unable to inhibit; also recorded: no change in current
